This excerpt belongs to a sample that is enriched for hits.
T cruzi intra: inhibitors of intracellular Trypanosoma cruzi | intracellular Trypanosoma cruzi in host cells, plate reader | activity score (inhibition), % at 5.01 µM | hit rate 4.9% among 22,000 | AID 651903; in the data active = activity score above about 55%; inconclusive = no clear call, values can overlap the other calls;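 also: parasites and compound incubated about four days before reading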
A1 apoptosis 2: A1 inhibition read as caspase activation. MEF A1-2A-BIM cells, caspase-Glo luminescence, 3 h; percent of clofoctol response, DMSO zero. caspase activation, % (concentration not given with the values). 24,000 tested, under 10 active. AID 2465; in the data active = caspase activation above about 5.9%; inconclusive = no clear call, values can overlap the other calls; inactive = below about 2.2%
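system = A1-2A-BIM-expressing MEF cells | quantity = 2500 MEF cells/well | dosing = 50 nL compound per well, pinned | schedule = overnight cell settling, then 3 h compound exposure, 37 °C | signal = luminescence from DEVD-luciferin Caspase-Glo reagent, 1:1 in 50 mM HEPES, 1 h RT | read-out = Caspase-3/7 activation, seen as rise in luminescence signal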
INS-1E ATP HTS: rescue of cytokine-induced death in INS-1E beta cells | hit rate 0.1% among 20,000 | protection from cytokine-induced ATP loss, % at 10 µM | INS-1E cytokine-induced death, ATP luminescence, 48 h; normalised: neutral wells 0, positive control 100;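 active = mean replicate protection from cytokine-induced ATP loss at least 50% and at least 75% of replicates each reaching 50%; inconclusive = meets only one of the two criteria, mean or replicate share; inactive = fails both the mean and replicate share criteria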
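Assay system: INS-1E rat cells / Quantity: 8000 cells per well / Medium: RPMI without phenol red, 5% FBS / Probe or stimulus: three-cytokine cocktail (IFN-γ, TNF-α, IL-1β) / Dosing: one compound concentration, pin transfer / Timing: 48 h co-treatment, 10 min post-lysis read / Technique: CellTiter-Glo luminescence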
Of the large screens only hits and unclear results are named; the others gave an inactive call.

Cc1noc(C)c1S(=O)(=O)Nc1ccc2c(c1)C(=O)N([C@H](C)CO)C[C@@H](C)[C@@H](CN(C)Cc1ccc(C(F)(F)F)cc1)O2	none (no result: A1 apoptosis 2)
O=C(CCCCCC(=O)N/N=C/c1ccncc1Br)NO	none (no result: T cruzi intra, INS-1E ATP HTS)
O=C(N/N=C/c1ccccc1Br)c1ccccn1	none
C=CCOc1ccccc1/C=N/NC(=O)c1cccc(C(=O)NO)c1	none (no result: A1 apoptosis 2)
C[C@H](CO)N1C[C@H](C)[C@H](CN(C)Cc2ccc(C(=O)Nc3ccccc3N)cc2)Oc2c(NC(=O)Nc3ccc(C(F)(F)F)cc3)cccc2C1=O	T cruzi intra 60.8 (no result: A1 apoptosis 2)
C[C@@H]1CN([C@@H](C)CO)C(=O)c2cccc(NC(=O)c3nc4ccccc4s3)c2O[C@@H]1CN(C)C(=O)Nc1ccc(F)cc1	none (no result: A1 apoptosis 2)
Cc1noc(C)c1S(=O)(=O)Nc1ccc2c(c1)CC(=O)N([C@H](C)CO)C[C@H](C)[C@@H](CN(C)Cc1ccc(C(=O)Nc3ccccc3N)cc1)O2	none (no result: T cruzi intra, INS-1E ATP HTS)
C[C@@H]1CN([C@H](C)CO)C(=O)Cc2cc(NS(=O)(=O)c3ccc(Cl)cc3)ccc2O[C@H]1CN(C)Cc1ccc(C(=O)Nc2ccccc2N)cc1	T cruzi intra 69.0 (no result: A1 apoptosis 2)
C[C@@H]1CN([C@@H](C)CO)C(=O)c2cccc(NC(=O)c3nc4ccccc4s3)c2O[C@@H]1CN(C)C(=O)Nc1ccc2c(c1)OCO2	none
C[C@@H]1CN([C@@H](C)CO)C(=O)c2cc(NS(=O)(=O)c3cccs3)ccc2O[C@H]1CN(C)Cc1ccc(C(=O)Nc2ccccc2N)cc1	none
C[C@@H]1CCCCO[C@H](CN(C)CC2CCCCC2)[C@H](C)CN([C@H](C)CO)C(=O)c2cc(NC(=O)Nc3ccc4c(c3)OCO4)ccc2O1	none (no result: T cruzi intra, INS-1E ATP HTS)
O=C(NO)c1cccc(C(=O)N/N=C/c2ccccc2[N+](=O)[O-])c1	none
COc1ccc(NC(=O)Nc2ccc3c(c2)C(=O)N([C@@H](C)CO)C[C@@H](C)[C@@H](CN(C)CC2CCCCC2)OCCCC[C@H](C)O3)cc1	none (no result: T cruzi intra, INS-1E ATP HTS)
C[C@H]1CN([C@@H](C)CO)C(=O)c2cc(NC(=O)Nc3cccc4ccccc34)ccc2O[C@@H]1CN(C)Cc1ccc(Oc2ccccc2)cc1	T cruzi intra 81.1
C[C@@H]1CN([C@@H](C)CO)C(=O)c2cc(NC(=O)Nc3ccc(C(F)(F)F)cc3)ccc2O[C@@H](C)CCCCO[C@@H]1CN(C)CC1CCCCC1	none (no result: T cruzi intra, INS-1E ATP HTS)
COC(=O)CCCCCCC(=O)N/N=C/CC1=C(C)CCCC1(C)C	none
C[C@@H]1CN([C@H](C)CO)C(=O)c2cccc(NC(=O)Nc3ccccc3)c2O[C@@H]1CN(C)Cc1ccc(Cl)c(Cl)c1	none (no result: A1 apoptosis 2)
COc1ccc(S(=O)(=O)N(C)C[C@@H]2Oc3c(NC(=O)c4ccc(-c5nccs5)cc4)cccc3C(=O)N([C@H](C)CO)C[C@@H]2C)cc1	T cruzi intra 73.7
Cn1cc(/C=N/NC(=O)c2cccc(C(=O)NO)c2)c2ccccc21	none
O=C(CCCCCCC(=O)Nc1ccccc1O)N/N=C/c1ccc2c(c1)OCCO2	none (no result: A1 apoptosis 2)
COc1ccc(CN(C)C[C@H]2Oc3ccc(NC(=O)Nc4ccc(OC)cc4)cc3CC(=O)N([C@H](C)CO)C[C@@H]2C)cc1	none (no result: T cruzi intra, INS-1E ATP HTS)
O=C(CCCCCCC(=O)Nc1ccccc1O)N/N=C/c1ccc(C(=O)O)cc1	none (no result: A1 apoptosis 2)
C[C@H](CO)N1C[C@H](C)[C@@H](CN(C)Cc2ccc(C(=O)O)cc2)Oc2c(NC(=O)Nc3ccc(C(F)(F)F)cc3)cccc2C1=O	none
Cc1noc(C)c1S(=O)(=O)Nc1ccc2c(c1)C(=O)N([C@H](C)CO)C[C@@H](C)[C@H](CN(C)Cc1ccc(C(=O)Nc3ccccc3N)cc1)O2	none
C[C@H](CO)N1C[C@H](C)[C@H](CN(C)C(=O)Nc2ccc(C(F)(F)F)cc2)Oc2c(NC(=O)c3nc4ccccc4s3)cccc2C1=O	T cruzi intra 63.3 (no result: A1 apoptosis 2)
Cc1noc(C)c1S(=O)(=O)Nc1ccc2c(c1)C(=O)N([C@H](C)CO)C[C@H](C)[C@@H](CN(C)Cc1ccc(C(=O)Nc3ccccc3N)cc1)O2	T cruzi intra 68.2
C[C@@H]1CCCCO[C@@H](CN(C)CC2CCCCC2)[C@H](C)CN([C@H](C)CO)C(=O)c2cc(NC(=O)Nc3ccc(C(F)(F)F)cc3)ccc2O1	A1 apoptosis 2 8.3 (no result: T cruzi intra, INS-1E ATP HTS)
O=C(CCCCCC(=O)N/N=C/c1cccnc1Cl)NO	none (no result: T cruzi intra, INS-1E ATP HTS)
COc1cc2c(cc1OC)CN(C(=O)[C@@H]1[C@H]3C(=O)O[C@H](c4ccccc4)[C@H](c4ccccc4)N3[C@H](c3ccccc3OCCO)[C@@]13C(=O)Nc1ccccc13)CC2	none (no result: T cruzi intra, INS-1E ATP HTS)
COc1ccc(NC(=O)Nc2ccc3c(c2)CC(=O)N([C@H](C)CO)C[C@@H](C)[C@H](CN(C)Cc2ccc(Cl)c(Cl)c2)O3)cc1	T cruzi intra inconclusive (no result: A1 apoptosis 2)
C[C@@H]1CN([C@H](C)CO)C(=O)Cc2cc(NC(=O)Nc3ccc(F)cc3)ccc2O[C@H]1CN(C)Cc1ccc(Cl)c(Cl)c1	T cruzi intra 62.0
C[C@@H]1CN([C@H](C)CO)C(=O)c2cccc(NC(=O)Nc3ccc4c(c3)OCO4)c2O[C@@H]1CN(C)Cc1ccc(Cl)c(Cl)c1	none (no result: A1 apoptosis 2)
C[C@@H]1CN([C@H](C)CO)C(=O)c2cc(NC(=O)Nc3cccc4ccccc34)ccc2O[C@H]1CN(C)Cc1ccc(-c2ccccc2)cc1	T cruzi intra 85.7
COC(=O)CCCCCCC(=O)N/N=C/c1ccc(NC(=O)OC(C)(C)C)cc1	none (no result: A1 apoptosis 2)
Cc1noc(C)c1S(=O)(=O)Nc1ccc2c(c1)CC(=O)N([C@H](C)CO)C[C@@H](C)[C@@H](CN(C)Cc1ccc(C(F)(F)F)cc1)O2	T cruzi intra 69.2
C[C@H](CO)N1C[C@H](C)[C@H](CN(C)Cc2ccc(Cl)c(Cl)c2)Oc2c(NC(=O)Nc3ccc4c(c3)OCO4)cccc2C1=O	T cruzi intra 81.9 (no result: A1 apoptosis 2)
Cc1noc(C)c1S(=O)(=O)Nc1ccc2c(c1)CC(=O)N([C@H](C)CO)C[C@@H](C)[C@H](CN(C)Cc1ccc(C(=O)Nc3ccccc3N)cc1)O2	none
Cc1noc(C)c1S(=O)(=O)Nc1ccc2c(c1)C(=O)N([C@H](C)CO)C[C@H](C)[C@@H](CN(C)C(=O)Nc1ccc(C(F)(F)F)cc1)O2	none (no result: A1 apoptosis 2)
COc1ccc(S(=O)(=O)N(C)C[C@H]2Oc3c(NC(=O)c4ccc(-c5nccs5)cc4)cccc3C(=O)N([C@H](C)CO)C[C@H]2C)cc1	none (no result: A1 apoptosis 2)
C[C@@H]1CN([C@@H](C)CO)C(=O)c2cccc(NC(=O)Nc3ccc(C(F)(F)F)cc3)c2O[C@@H]1CN(C)Cc1ccc(C(=O)Nc2ccccc2N)cc1	T cruzi intra 77.5 (no result: A1 apoptosis 2)
COc1ccc(NC(=O)Nc2ccc3c(c2)CC(=O)N([C@H](C)CO)C[C@@H](C)[C@@H](CN(C)Cc2ccc(Cl)c(Cl)c2)O3)cc1	T cruzi intra 74.4
COC(=O)CCCCCCC(=O)N/N=C/c1c(CO)cnc(C)c1O	none
O=C(N/N=C/c1ccc2c(c1)OCCO2)c1ccccc1O	none
Cc1noc(C)c1S(=O)(=O)Nc1cccc2c1O[C@@H](CN(C)Cc1ccc(C(=O)Nc3ccccc3N)cc1)[C@@H](C)CN([C@@H](C)CO)C2=O	T cruzi intra 66.1
Cc1noc(C)c1S(=O)(=O)Nc1ccc2c(c1)C(=O)N([C@H](C)CO)C[C@H](C)[C@H](CN(C)C(=O)Nc1ccc(C(F)(F)F)cc1)O2	T cruzi intra 73.4 (no result: A1 apoptosis 2, INS-1E ATP HTS)
O=C(N/N=C/c1ccc(F)c(Oc2ccccc2)c1)c1ccccn1	none
COC(=O)CCCCCCC(=O)N/N=C/c1cc(Br)c(O)c(Br)c1	none

Source: PubChem
